Laboratory results from ChEMBL document CHEMBL1275331, “Discovery of a novel 5-HT(3) antagonist/5-HT(1A) agonist 3-amino-5,6,7,8-tetrahydro-2-{4-[4-(quinolin-2-yl)piperazin-1-yl]butyl}quinazolin-4(3H)-one (TZB-30878) as an orally bioavailable agent for irritable bowel syndrome” (J Med Chem, 2010).
Activity calls are given as the source filed them. The calls are words filed in the database; no cut-off is given here.

How the values were obtained:
[1] = biological target: T1, 5-hydroxytryptamine receptor 3A (Homo sapiens, UniProt P46098); assay: Displacement of [3H]BRL-43694 from human 5HT3 receptor expressed in HEK293 cells by liquid scintillation counting; format: cell-based
T1 sequence (P46098 whole entry): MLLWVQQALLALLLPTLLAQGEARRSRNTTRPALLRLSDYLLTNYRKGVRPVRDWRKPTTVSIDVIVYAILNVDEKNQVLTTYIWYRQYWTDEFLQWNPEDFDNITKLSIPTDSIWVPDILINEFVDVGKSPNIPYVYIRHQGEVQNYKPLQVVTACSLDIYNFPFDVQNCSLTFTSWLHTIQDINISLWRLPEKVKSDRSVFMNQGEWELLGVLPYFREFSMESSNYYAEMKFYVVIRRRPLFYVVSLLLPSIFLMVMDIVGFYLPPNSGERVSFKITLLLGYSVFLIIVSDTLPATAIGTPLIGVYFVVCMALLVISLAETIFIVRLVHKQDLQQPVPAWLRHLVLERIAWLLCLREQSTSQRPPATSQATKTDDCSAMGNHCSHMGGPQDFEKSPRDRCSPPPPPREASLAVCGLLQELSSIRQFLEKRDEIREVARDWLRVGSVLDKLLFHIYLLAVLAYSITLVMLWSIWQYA
Method in brief: (§1)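 HEK-293 membranes expressing human 5-HT3 were incubated with 0.5 nmol/L [3H]BRL-43694 (final) for 60 min at 25 °C. Buffer: 50 mM Tris-HCl, 5 mM MgCl2, 1 mM EDTA, pH 7.5. Compound came from 270 μmol/L DMSO stock, diluted in buffer. Filtration was through GF/B presoaked in 0.5% polyethyleneimine, with two cold Tris washes. Run in duplicate or triplicate; percent inhibition calculated.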

[2] = biological target: T2, 5-hydroxytryptamine receptor 1A (Homo sapiens, UniProt P08908); assay: Displacement of [3H]8-OH-DPAT from human 5HT1A receptor expressed in CHO cells by liquid scintillation counting; format: cell-based
T2 sequence (P08908 whole entry): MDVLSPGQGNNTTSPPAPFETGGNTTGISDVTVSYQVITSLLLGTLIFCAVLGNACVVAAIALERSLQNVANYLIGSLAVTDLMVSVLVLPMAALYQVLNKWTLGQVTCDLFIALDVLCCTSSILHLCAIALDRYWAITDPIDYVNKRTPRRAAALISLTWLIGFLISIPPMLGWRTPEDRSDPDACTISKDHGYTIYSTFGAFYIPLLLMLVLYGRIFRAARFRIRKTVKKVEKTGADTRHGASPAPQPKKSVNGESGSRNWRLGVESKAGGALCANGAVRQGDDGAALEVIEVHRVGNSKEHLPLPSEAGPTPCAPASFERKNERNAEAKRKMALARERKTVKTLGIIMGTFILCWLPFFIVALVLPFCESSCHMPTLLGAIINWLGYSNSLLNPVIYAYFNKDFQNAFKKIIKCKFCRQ
Method in brief: (§2)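 CHO-cell membranes with human 5-HT1A were incubated with 0.25 nmol/L [3H]8-OH-DPAT (final) for 60 min at 27 °C. Buffer: 50 mM Tris-HCl, 10 mM MgSO4, 0.5 mM EDTA, 0.1% ascorbic acid, pH 7.4. Compound came from 270 μmol/L DMSO stock, diluted in buffer. Filtration was through GF/C presoaked in 0.3% polyethyleneimine, with two cold Tris washes. Run in duplicate or triplicate; percent inhibition of binding calculated.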

[3] = biological target: T2, 5-hydroxytryptamine receptor 1A; assay: Agonist activity at human cloned 5HT1A receptor expressed in CHO cells assessed as stimulation of [35S]GTPgammaS binding after 30 mins by liquid scintillation counting; format: functional, cell-based
Method in brief: (§3)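 Membranes from CHO cells expressing human 5-HT1A were diluted in 20 mM HEPES/3 mM MgCl2/120 mM NaCl, pH 7.4. They were preincubated with 20 μM GDP and test drug for 20 min at 30 °C, then held on ice for 15 min. [35S]GTPγS (100 pM) was added for 30 min at 30 °C. Samples were filtered, washed with cold HEPES/MgCl2 buffer, and bound radioactivity counted; EC50 and Emax reported.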

[4] = biological target: T3, 5-hydroxytryptamine receptor 1A (Homo sapiens) (UniProt P08908); assay: Agonist activity at human cloned 5HT1A receptor expressed in CHO cells assessed as stimulation of [35S]GTPgammaS binding at 900 uL after 30 mins by liquid scintillation counting; format: functional, cell-based; method in brief: as §3
T3 sequence (whole entry): T2 sequence (P08908 whole entry)

[5] = biological target: T4, 5-hydroxytryptamine receptor 3A (Cavia porcellus) (UniProt O70212); assay: Inhibition of 5HT3 receptor-mediated contraction of guinea pig ileum at 1 umol/L after 20 mins relative to control; format: tissue-based
T4 sequence (whole entry): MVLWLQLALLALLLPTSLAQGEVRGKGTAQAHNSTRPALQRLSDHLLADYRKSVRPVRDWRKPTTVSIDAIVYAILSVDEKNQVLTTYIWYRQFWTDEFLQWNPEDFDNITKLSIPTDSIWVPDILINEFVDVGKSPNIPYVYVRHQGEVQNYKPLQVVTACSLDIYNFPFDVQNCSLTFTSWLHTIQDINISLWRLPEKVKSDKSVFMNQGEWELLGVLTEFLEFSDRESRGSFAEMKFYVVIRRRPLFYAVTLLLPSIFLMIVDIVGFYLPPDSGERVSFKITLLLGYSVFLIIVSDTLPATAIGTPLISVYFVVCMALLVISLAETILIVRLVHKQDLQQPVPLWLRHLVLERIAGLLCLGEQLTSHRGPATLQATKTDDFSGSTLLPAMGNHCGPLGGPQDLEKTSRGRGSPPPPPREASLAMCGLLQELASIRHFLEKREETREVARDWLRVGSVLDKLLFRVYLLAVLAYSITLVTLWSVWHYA
Method in brief: (§4)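 Ileum strips in Tyrode solution at 37 °C, gassed 5% CO2/95% O2, isotonic contractions under 1 g load. After at least 3 stable contractions to 10 μM 2-methyl-5-HT, tissue exposed to compound or DMSO vehicle for 20 min, then 10 μM 2-methyl-5-HT re-added; contraction expressed as % inhibition of control.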

[6] = biological target: T4, 5-hydroxytryptamine receptor 3A (Cavia porcellus); assay: Inhibition of 5HT3 receptor-mediated contraction of guinea pig ileum at 0.1 umol/L after 20 mins relative to control; format: tissue-based; method in brief: as §4
[7] = Drug level in Sprague-Dawley rat brain at 3 mg/kg, po after 2 hrs by HPLC analysis; format: ADME, organism-based; design: dose 3 mg/kg, route oral; conditions: read-out: Drug uptake
Method in brief: (§5)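 Total compound concentration was measured in brain and blood at 2, 4 and 8 h after a single oral 3 mg/kg dose. Brain/blood ratio was also derived. Values are mean ± SD of three rats.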

[8] = Drug level in Sprague-Dawley rat blood at 3 mg/kg, po after 2 hrs by HPLC analysis; format: ADME, organism-based; design: dose 3 mg/kg, route oral; conditions: whole blood, read-out: Drug uptake; method in brief: as §5
[9] = Ratio of drug level in brain to blood in Sprague-Dawley rat at 3 mg/kg, po after 2 hrs; format: ADME, organism-based; design: dose 3 mg/kg, route oral
Method in brief: (§6)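 Rats dosed 3 mg/kg orally; total compound levels measured in brain and blood at 2, 4 and 8 h, brain/blood ratio derived. Mean ± SD of three rats.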

[10] = Drug level in Sprague-Dawley rat brain at 3 mg/kg, po after 4 hrs by HPLC analysis; format: ADME, organism-based; design: dose 3 mg/kg, route oral; conditions: read-out: Drug uptake; method in brief: as §5
[11] = Drug level in Sprague-Dawley rat blood at 3 mg/kg, po after 4 hrs by HPLC analysis; format: ADME, organism-based; design: dose 3 mg/kg, route oral; conditions: whole blood, read-out: Drug uptake; method in brief: as §5
[12] = Ratio of drug level in brain to blood in Sprague-Dawley rat at 3 mg/kg, po after 4 hrs; format: ADME, organism-based; design: dose 3 mg/kg, route oral; method in brief: as §6
[13] = Drug level in Sprague-Dawley rat brain at 3 mg/kg, po after 8 hrs by HPLC analysis; format: ADME, organism-based; design: dose 3 mg/kg, route oral; conditions: read-out: Drug uptake; method in brief: as §5
[14] = Drug level in Sprague-Dawley rat blood at 3 mg/kg, po after 8 hrs by HPLC analysis; format: ADME, organism-based; design: dose 3 mg/kg, route oral; conditions: whole blood, read-out: Drug uptake; method in brief: as §5
[15] = Ratio of drug level in brain to blood in Sprague-Dawley rat at 3 mg/kg, po after 8 hrs; format: ADME, organism-based; design: dose 3 mg/kg, route oral; method in brief: as §6
[16] = biological target: T3, 5-hydroxytryptamine receptor 1A (Homo sapiens); assay: Displacement of [3H]8-OH-DPAT from human 5HT1A receptor expressed in CHO cells at 100 nM by liquid scintillation counting; format: cell-based; method in brief: as §2
[17] = biological target: T3, 5-hydroxytryptamine receptor 1A (Homo sapiens); assay: Displacement of [3H]8-OH-DPAT from human 5HT1A receptor expressed in CHO cells at 1000 nM by liquid scintillation counting; format: cell-based; method in brief: as §2
[18] = biological target: T5, 5-hydroxytryptamine receptor 3A (Homo sapiens) (UniProt P46098); assay: Displacement of [3H]BRL-43694 from human 5HT3 receptor expressed in HEK293 cells at 100 nM by liquid scintillation counting; format: cell-based; method in brief: as §1
T5 sequence (whole entry): T1 sequence (P46098 whole entry)

[19] = biological target: T5, 5-hydroxytryptamine receptor 3A (Homo sapiens); assay: Displacement of [3H]BRL-43694 from human 5HT3 receptor expressed in HEK293 cells at 1000 nM by liquid scintillation counting; format: cell-based; method in brief: as §1
[20] = test system: Rattus norvegicus; assay: Induction of 5HT1A receptor-mediated lower lip retraction behavior in rat at 10 mg/kg, iv after 30 mins; format: functional, organism-based; design: dose 10 mg/kg
Method in brief: (§7)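 Rats were conditioned to test procedures over 2 weeks and acclimated to the test cage for 1 h. Vehicle was saline containing diluted HCl. Lower lip retraction and flat body posture were scored on a 0–3 scale at 5, 10, 20 and 30 min after dosing.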

[21] = test system: Rattus norvegicus; assay: Induction of 5HT1A receptor-mediated behavioral activity in rat assessed as appearance of flat body posture at 10 mg/kg, iv after 30 mins; format: functional, organism-based; design: dose 10 mg/kg; method in brief: as §7
[22] = test system: Rattus norvegicus; assay: Effect on 5HT1A receptor-mediated hypothermic effect in rat assessed as change in rectal temperature at 10 mg/kg, iv after 30 mins; format: functional, organism-based; design: dose 10 mg/kg
Method in brief: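 Rats were conditioned over 2 weeks and acclimated to the cage for 1 h before dosing (vehicle: saline with diluted HCl). Rectal temperature was recorded with a thermistor probe inserted 3 cm, before and 30 min after administration. The change in temperature was reported.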

[23] = test system: Rattus norvegicus; assay: […] activity in rat assessed as inhibition of 5HT-induced bradycardia at 100 ug/kg, iv by von Benzold-Jarisch reflex assay; format: functional
[24] = test system: Rattus norvegicus; assay: […] activity in rat assessed as inhibition of 5HT-induced bradycardia at 10 ug/kg, iv by von Benzold-Jarisch reflex assay; format: functional

Row | IC50 [1] [nM] | IC50 [2] [nM] | EC50 [3] [nM] | Emax [4] [%] | inhibition [5] [%] | inhibition [6] [%] | concentration at 2 h [7] [nM] | concentration at 2 h [8] [nM] | Kp at 2 h [9] | concentration at 4 h [10] [nM] | concentration at 4 h [11] [nM] | Kp at 4 h [12] | concentration at 8 h [13] [nM] | concentration at 8 h [14] [nM] | Kp at 8 h [15] | Structure (SMILES) | Activity [20] | Activity [21] | further results
1 | 63.8 | 5.6 | 182 | 90.3 | 95.1 | 80 | 63.1 | 21.2 | 2.99 | 32.2 | 10.6 | 3.05 | 13 | 5.17 | 2.53 | Nn1c(SCCCN2CCN(c3ccc4ccccc4n3)CC2)nc2c(c1=O)CCCC2 |  |  | 
2 |  |  |  |  |  |  |  |  |  |  |  |  |  |  |  | Nn1c(=O)c2c(nc1[C@H]1CC[C@@H](N3CCN(c4ccc5ccccc5n4)CC3)CC1)CCCC2 |  |  | inhibition [16]: 42.3%; inhibition [17]: 91.5%; inhibition [18]: 19.6%; inhibition [19]: 87.3%
3 | 59.1 | < 10 | 13.7 | 93.5 | 100 | 97.1 |  |  |  |  |  |  |  |  |  | Cc1cc(N2CCN(CCCCc3nc4c(c(=O)n3N)CCCC4)CC2)nc2ccccc12 | inactive | inactive | Activity [22]: inactive; inhibition in vivo at 0.1 mg/kg [23]: 64.5%
4 | 77.6 | 2.5 | 2.5 | 84.8 | 97.6 | 79.9 | 18.7 | 56 | 0.332 | 12.9 | 36.1 | 0.357 | 2.96 | 8.98 | 0.338 | CC(=O)N1CCc2c(sc3nc(SCCCN4CCN(c5ccc6ccccc6n5)CC4)n(N)c(=O)c23)C1 | Active | Active | deltaT [22]: -0.1 °C; inhibition in vivo at 0.01 mg/kg [24]: 77%
